Here are results for 5 compounds from PMC3257516 (Bioorganic & medicinal chemistry, 2011).

What is called Kd is the concentration at which binding is half-saturated.

Data set [1] in a line: Chemical stability of the inhibitors. Type of data set: physicochemical. The note with it: compound not in complex with HPPK.
The target in a further data set is E. coli HPPK (Escherichia coli, UniProt P26281). Kind of data set: HPPK enzyme inhibition assay with [α-32P]-ATP. Type of data set: biochemical. The note with it: ratio of IC50 values, 19 versus 17.
The target in data set [2] is HPPK (Escherichia coli, UniProt P26281). Kind of data set: Fluorometric titration of HPPK with inhibitor. Type of data set: binding, E. coli. The note with it: ratio of Kd values, 19 versus 17. The method in brief: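 Fluorescence titration of HPPK (initial 10 μM) with inhibitor dissolved in DMSO, added as aliquots from a 500 μM stock. Excitation/emission 420/450 nm or 450/480 nm depending on compound; slits 1 and 4 nm. Kd from nonlinear least-squares fit of fluorescence change to a quadratic single-site binding equation using total enzyme and total inhibitor concentrations.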

Data set [3] concerns the target HPPK. The note with it: cited from earlier work.

Several values for one entry are separate records, joined by “and”; a condition that tells them apart may be missing. Identical values can stand only once. Entries after “also recorded” stand apart in the source; their conditions may differ.

HPPK (Escherichia coli, UniProt P26281), sequence (P26281 whole entry): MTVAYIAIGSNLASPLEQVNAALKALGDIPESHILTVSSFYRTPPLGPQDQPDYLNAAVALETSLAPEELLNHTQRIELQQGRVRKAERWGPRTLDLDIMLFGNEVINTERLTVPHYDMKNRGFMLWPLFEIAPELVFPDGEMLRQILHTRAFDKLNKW
E. coli HPPK, sequence (P26281 whole entry): as above

As for `Nc1nc2ncc(CNCCN3CCC(SC[C@H]4O[C@@H](n5cnc6c(N)ncnc65)[C@H](O)[C@@H]4O)CC3)nc2c(=O)[nH]1` [Compound 17, 2-amino-6-[(2-{4-[5-(6-amino-purin-9-yl)-3,4-dihydroxy-tetrahydro-furan-2-ylmethylsulfanyl]-piperidin-1-yl}-ethylamino)-methyl]-3H-pteridin-4-one], the chemical stability entry in data set [1] was “stable”.
`CC1(C)Nc2nc(N)[nH]c(=O)c2N=C1CNCCN1CCC(SCC2OC(n3cnc4c(N)ncnc43)C(O)C2O)CC1` (centres unmarked) [Compound 18, 2-amino-6-[(2-{4-[5-(6-amino-purin-9-yl)-3,4-dihydroxy-tetrahydro-furan-2-ylmethylsulfanyl]-piperidin-1-yl}-ethylamino)-methyl]-7,7-dimethyl-7,8-dihydro-3H pteridin-4-one]: the chemical stability result in data set [1] is listed as “not stable; also recorded: tends to degrade”.
For `CC1(C)Nc2nc(N)[nH]c(=O)c2N=C1C(=O)NCCN1CCC(SC[C@H]2O[C@@H](n3cnc4c(N)ncnc43)[C@H](O)[C@@H]2O)CC1` [Compound 19, 2-amino-7,7-dimethyl-4-oxo-3,4,7,8-tetrahydro-pteridine-6-carboxylic acid (2-{4-[5-(6-amino-purin-9-yl)-3,4-dihydroxy-tetrahydro-furan-2-ylmethylsulfanyl]-piperidin-1-yl}-ethyl)-amide], the chemical stability entry in data set [1] is “stable”. Further, on E. coli HPPK, the “increased inhibition ability over 17” value was determined as 30 fold. Besides, the “increased binding affinity over 17” value at HPPK [2] is 60 fold and ~ 60 fold.
`Nc1nc2c(c(=O)[nH]1)N=C(CO)CN2` [HP, 6-hydroxymethyl-7,8-dihydropterin]: at HPPK [3], the “Kd for the binding of HP to ligand-free HPPK” value is recorded as “mM range” and the “Kd for the binding of HP to the HPPK MgATP complex” value is listed as “sub-μM range”.
As to `Nc1ncnc2c1ncn2[C@@H]1O[C@H](COP(=O)(O)OP(=O)(O)OP(=O)(O)O)[C@@H](O)[C@H]1O` [MgATP], the Kd on HPPK [3] (read-out: Kd for the binding of MgATP to HPPK) is 2.6 to 4.5 µM.
